ChEMBL document CHEMBL6109036, “Azo derivatives of monoterpenes as anti-Helicobacter pylori agents: from synthesis to structure-based target investigation” (RSC Med Chem, 2025)
≈ marks a conversion by molar mass, not a printed value.

What was measured:
Type in all cases: functional
Helicobacter pylori [1] = test: Anti-bacterial activity against Helicobacter pylori Clinical isolate F4 measured after 72 hrs incubation by modified broth dilution method
Helicobacter pylori [2] = test: Anti-bacterial activity against Helicobacter pylori Clinical isolate F1 measured after 72 hrs incubation by modified broth dilution method
Helicobacter pylori [3] = test: Anti-bacterial activity against Helicobacter pylori measured after 72 hrs incubation by modified broth dilution method
Helicobacter pylori [4] = test: Anti-bacterial activity against Helicobacter pylori NCTC 11637 measured after 72 hrs incubation by modified broth dilution method
Helicobacter pylori [5] = test: Anti-bacterial activity against Helicobacter pylori Clinical isolate 23 measured after 72 hrs incubation by modified broth dilution method
Helicobacter pylori [6] = test: Bactericidal against Helicobacter pylori measured after 72 hrs of incubation under microaerophilic conditions by modified broth dilution method
Method in brief: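 Wells with no visible growth in the MIC assay spotted (10 μL) onto Skirrow agar. Plates incubated 72 h at 37 °C, microaerophilic, 100% humidity. Triplicate, on at least three different days.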

Helicobacter pylori [7] = test: Bactericidal activity against Helicobacter pylori NCTC 11637 measured after 72 hrs of incubation under microaerophilic conditions by modified broth dilution method; details: read-out: MBC99.9
Method in brief: (§1)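 H. pylori (NCTC 11637, F1, 23, F4). Wells with no visible growth in the MIC assay spotted (10 μL) onto Skirrow agar. Plates incubated 72 h at 37 °C, microaerophilic, 100% humidity. MBC = concentration killing 99.9% of the initial inoculum. Triplicate, on at least three different days.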

Helicobacter pylori [8] = test: Bactericidal against Helicobacter pylori Clinical isolate F4 measured after 72 hrs of incubation under microaerophilic conditions by modified broth dilution method; details: read-out: MBC99.9; method in brief: as §1
Helicobacter pylori [9] = test: Bactericidal activity against Helicobacter pylori Clinical isolate 23 measured after 72 hrs of incubation under microaerophilic conditions by modified broth dilution method; details: read-out: MBC99.9; method in brief: as §1
Helicobacter pylori [10] = test: Bactericidal activity against Helicobacter pylori Clinical isolate F1 measured after 72 hrs of incubation under microaerophilic conditions by modified broth dilution method; details: read-out: MBC99.9; method in brief: as §1

| MIC (Helicobacter pylori [1]) [µg/mL] | MIC (Helicobacter pylori [2]) [µg/mL] | MIC50 (Helicobacter pylori [3]) [µg/mL] | MIC90 (Helicobacter pylori [3]) [µg/mL] | MIC (Helicobacter pylori [4]) [µg/mL] | MIC (Helicobacter pylori [5]) [µg/mL] | Structure (SMILES) | MBC90 (Helicobacter pylori [6]) [µg/mL] | MBC (Helicobacter pylori [7]) [µg/mL] | MBC (Helicobacter pylori [8]) [µg/mL] | MBC (Helicobacter pylori [9]) [µg/mL] | MBC (Helicobacter pylori [10]) [µg/mL] |
| --- | --- | --- | --- | --- | --- | --- | --- | --- | --- | --- | --- |
| > 128 | > 128 | > 128 | > 128 | 128 (≈ 248 µM) | > 128 | Cc1cc(/N=N/c2ccc(Br)cc2)c(C(C)C)c(/N=N/c2ccc(Br)cc2)c1O | >128 | 128 (≈ 248 µM) | > 128 | > 128 | > 128 |
| 8 (≈ 26.6 µM) | 16 (≈ 53.1 µM) | 8 (≈ 26.6 µM) | 16 (≈ 53.1 µM) | 8 (≈ 26.6 µM) | 8 (≈ 26.6 µM) | COc1cc(C=O)cc(/N=N/c2cccc([N+](=O)[O-])c2)c1O | 16 (≈ 53.1 µM) | 8 (≈ 26.6 µM) | 16 (≈ 53.1 µM) | 8 (≈ 26.6 µM) | 16 (≈ 53.1 µM) |
| 16 (≈ 47.7 µM) | 8 (≈ 23.9 µM) | 16 (≈ 47.7 µM) | 32 (≈ 95.5 µM) | 16 (≈ 47.7 µM) | 32 (≈ 95.5 µM) | COc1cc(C=O)cc(/N=N/c2ccc(Br)cc2)c1O | 32 (≈ 95.5 µM) | 16 (≈ 47.7 µM) | 16 (≈ 47.7 µM) | 32 (≈ 95.5 µM) | 8 (≈ 23.9 µM) |
| > 128 | > 128 | > 128 | > 128 | > 128 | > 128 | COc1ccc(/N=N/c2cc(C)c(O)c(/N=N/c3ccc(OC)cc3)c2C(C)C)cc1 | >128 | > 128 | > 128 | > 128 | > 128 |
| 128 (≈ 300 µM) | 128 (≈ 300 µM) | 128 (≈ 300 µM) | > 128 | > 128 | 128 (≈ 300 µM) | Cc1c(/N=N/c2ccccc2Cl)cc(C(C)C)c(O)c1/N=N/c1ccccc1Cl | >128 | > 128 | > 128 | > 128 | > 128 |
| 8 (≈ 28.4 µM) | 4 (≈ 14.2 µM) | 8 (≈ 28.4 µM) | 8 (≈ 28.4 µM) | 8 (≈ 28.4 µM) | 8 (≈ 28.4 µM) | COc1cc(C=O)cc(/N=N/c2ccc(C#N)cc2)c1O | 16 (≈ 56.9 µM) | 16 (≈ 56.9 µM) | 8 (≈ 28.4 µM) | 8 (≈ 28.4 µM) | 4 (≈ 14.2 µM) |
| 128 (≈ 440 µM) | 128 (≈ 440 µM) | 128 (≈ 440 µM) | > 128 | 128 (≈ 440 µM) | 128 (≈ 440 µM) | COc1cc(C=O)cc(/N=N/c2cccc(Cl)c2)c1O | >128 | > 128 | 128 (≈ 440 µM) | 128 (≈ 440 µM) | 128 (≈ 440 µM) |
| > 128 | > 128 | > 128 | > 128 | 128 (≈ 380 µM) | > 128 | C=CCc1cc(/N=N/c2ccc(Cl)cc2Cl)c(O)c(OC)c1 | >128 | 128 (≈ 380 µM) | > 128 | > 128 | > 128 |
| > 128 | > 128 | > 128 | > 128 | > 128 | > 128 | Cc1cc(OC(=S)N(C)C)c(C(C)C)cc1/N=N/c1ccc([N+](=O)[O-])cc1 | >128 | > 128 | > 128 | > 128 | > 128 |
| > 256 | 4 (≈ 5.35 µM) | 0.064 (≈ 0.0856 µM) | 256 (≈ 342 µM) | 0.064 (≈ 0.0856 µM) | 0.064 (≈ 0.0856 µM) | CC[C@H]1OC(=O)[C@H](C)[C@@H](O[C@H]2C[C@@](C)(OC)[C@@H](O)[C@H](C)O2)[C@H](C)[C@@H](O[C@@H]2O[C@H](C)C[C@H](N(C)C)[C@H]2O)[C@](C)(OC)C[C@@H](C)C(=O)[C@H](C)[C@@H](O)[C@]1(C)O [CLARITHROMYCIN] |  | 0.064 (≈ 0.0856 µM) | 256 (≈ 342 µM) | 0.064 (≈ 0.0856 µM) | 8 (≈ 10.7 µM) |

| Structure (SMILES) | MIC (Helicobacter pylori [1]) [µg/mL] | MIC (Helicobacter pylori [2]) [µg/mL] | MIC50 (Helicobacter pylori [3]) [µg/mL] | MIC90 (Helicobacter pylori [3]) [µg/mL] | MIC (Helicobacter pylori [4]) [µg/mL] | MIC (Helicobacter pylori [5]) [µg/mL] | MBC90 (Helicobacter pylori [6]) [µg/mL] | MBC (Helicobacter pylori [7]) [µg/mL] | MBC (Helicobacter pylori [8]) [µg/mL] | MBC (Helicobacter pylori [9]) [µg/mL] | MBC (Helicobacter pylori [10]) [µg/mL] |
| --- | --- | --- | --- | --- | --- | --- | --- | --- | --- | --- | --- |
| COc1ccc(/N=N/c2cc(C(C)C)c(OC(=O)N(C)C)cc2C)cc1 | 64 (≈ 180 µM) | 128 (≈ 360 µM) | > 128 | 128 (≈ 360 µM) | 128 (≈ 360 µM) | 64 (≈ 180 µM) | 128 (≈ 360 µM) | 64 (≈ 180 µM) | 64 (≈ 180 µM) | 128 (≈ 360 µM) | > 128 |
